In brackets after ≈: the same amount, converted by molar mass.
What was measured:
Format in all cases: functional
[1] = system: Staphylococcus aureus; assay: Antimicrobial activity against efflux-mediated macrolide-resistant Staphylococcus aureus PK1 by broth microdilution method
How it was run: (§1)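 MIC determined by the standard broth microdilution method; values reported in mg/L. Reference macrolide antibiotics were tested alongside as comparators.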

[2] = system: Streptococcus pneumoniae; assay: Antimicrobial activity against Streptococcus pneumoniae 58 spain by broth microdilution method
How it was run: (§2)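 Standard broth microdilution assay. Read-out is the minimum inhibitory concentration, reported in mg/L.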

[3] = system: Staphylococcus aureus; assay: Antimicrobial activity against Staphylococcus aureus ATCC 13709 by broth microdilution method; how it was run: as §1
[4] = system: Streptococcus pyogenes; assay: Antimicrobial activity against Streptococcus pyogenes 166 GR-Micro by broth microdilution method; how it was run: as §2
[5] = system: Staphylococcus aureus; assay: Antimicrobial activity against macrolide, licosamide streptogramin-resistant Staphylococcus aureus 90265/97 by broth microdilution method; how it was run: as §1
[6] = system: Streptococcus pyogenes; assay: Antimicrobial activity against Streptococcus pyogenes 3565 by broth microdilution method; how it was run: as §2
[7] = system: Haemophilus influenzae; assay: Antimicrobial activity against Haemophilus influenzae ATCC 49247 by broth microdilution method; how it was run: as §2
[8] = system: Streptococcus pyogenes; assay: Antimicrobial activity against Streptococcus pyogenes Finland 2 by broth microdilution method; how it was run: as §1
[9] = system: Streptococcus pneumoniae; assay: Antimicrobial activity against Streptococcus pneumoniae SP030 by broth microdilution method; how it was run: as §2
[10] = system: Streptococcus pneumoniae; assay: Antimicrobial activity against Streptococcus pneumoniae 134 GR-M by broth microdilution method; how it was run: as §2
[11] = system: Streptococcus pyogenes; assay: Antimicrobial activity against macrolide-resistant Streptococcus pyogenes Finland 2 by broth microdilution method; how it was run: as §1

SMILES	MIC [1] [µg/mL]	MIC [2] [µg/mL]	MIC [3] [µg/mL]	MIC [4] [µg/mL]	MIC [5] [µg/mL]	MIC [6] [µg/mL]	MIC [7] [µg/mL]	MIC [8] [µg/mL]	MIC [9] [µg/mL]	MIC [10] [µg/mL]	MIC [11] [µg/mL]
CC[C@H]1OC(=O)[C@H](C)[C@@H](O[C@H]2C[C@@](C)(OC)[C@@H](OC(=O)CCCCCOCCCc3ccc4c(c3)c(=O)c(C(=O)O)cn4CC)[C@H](C)O2)[C@H](C)[C@@H](O[C@@H]2O[C@H](C)C[C@H](N(C)C)[C@H]2O)[C@](C)(O)C[C@@H](C)CN(C)[C@H](C)[C@@H](O)[C@]1(C)O	0.25 (≈ 0.223 µM)	< 0.125	0.25 (≈ 0.223 µM)	< 0.125	0.25 (≈ 0.223 µM)	< 0.125	0.5 (≈ 0.446 µM)	< 0.125	< 0.125	< 0.125	
CC[C@H]1OC(=O)[C@H](C)C(=O)[C@H](C)[C@@H](O[C@@H]2O[C@H](C)C[C@H](N(C)C)[C@H]2O)[C@](C)(OC)C[C@@H](C)C(=O)[C@H](C)[C@H]2N(CCCCn3cnc(-c4cccnc4)c3)C(=O)O[C@]12C [TELITHROMYCIN]	0.125 (≈ 0.154 µM)	0.25 (≈ 0.308 µM)	0.25 (≈ 0.308 µM)	16 (≈ 19.7 µM)	< 0.125	< 0.125	1 (≈ 1.23 µM)	0.5 (≈ 0.616 µM)	< 0.125	0.25 (≈ 0.308 µM)	0.5 (≈ 0.616 µM)
CCOC(=O)CCCCOCC#Cc1ccc2c(c1)c(=O)c(C(=O)OCC)cn2CC	> 64	> 64	> 64	> 64	> 64	> 64	> 64	> 64	> 64	> 64	
CC[C@H]1OC(=O)[C@H](C)[C@@H](O[C@H]2C[C@@](C)(OC)[C@@H](OC(=O)CCCCCOCCCc3ccc4c(c3)c(=O)c(C(=O)O)cn4CC)[C@H](C)O2)[C@H](C)[C@@H](O[C@@H]2O[C@H](C)C[C@H](N(C)C)[C@H]2O)[C@](C)(OC)C[C@@H](C)C(=O)[C@H](C)[C@@H](O)[C@]1(C)O	2 (≈ 1.79 µM)	< 0.125	2 (≈ 1.79 µM)	< 0.125	4 (≈ 3.57 µM)	< 0.125	8 (≈ 7.15 µM)	< 0.125	< 0.125	1 (≈ 0.893 µM)	
CC[C@H]1OC(=O)[C@H](C)[C@@H](O[C@H]2C[C@@](C)(OC)[C@@H](O)[C@H](C)O2)[C@H](C)[C@@H](O[C@@H]2O[C@H](C)C[C@H](N(C)C)[C@H]2O)[C@](C)(OC)C[C@@H](C)C(=O)[C@H](C)[C@@H](O)[C@]1(C)O [CLARITHROMYCIN]	32 (≈ 42.8 µM)	> 64	≤ 0.125	> 64	> 64	≤ 0.125	8 (≈ 10.7 µM)	4 (≈ 5.35 µM)	≤ 0.125	> 64	4 (≈ 5.35 µM)
CCn1cc(C(=O)O)c(=O)c2cc(C#CCOCCCCCC(=O)O)ccc21	> 64	> 64	> 64	> 64	> 64	> 64	> 64	> 64	> 64	> 64	
CC[C@H]1OC(=O)[C@H](C)[C@@H](O[C@H]2C[C@@](C)(OC)[C@@H](OC(=O)CCCCCOCC#Cc3ccc4c(c3)c(=O)c(C(=O)O)cn4CC)[C@H](C)O2)[C@H](C)[C@@H](O[C@@H]2O[C@H](C)C[C@H](N(C)C)[C@H]2O)[C@](C)(OC)C[C@@H](C)C(=O)[C@H](C)[C@@H](O)[C@]1(C)O	2 (≈ 1.79 µM)	< 0.125	2 (≈ 1.79 µM)	2 (≈ 1.79 µM)	8 (≈ 7.17 µM)	< 0.125	16 (≈ 14.3 µM)	< 0.125	< 0.125	4 (≈ 3.59 µM)	
CC[C@H]1OC(=O)[C@H](C)[C@@H](O[C@H]2C[C@@](C)(OC)[C@@H](OC(=O)CCCCOCCCc3ccc4c(c3)c(=O)c(C(=O)O)cn4CC)[C@H](C)O2)[C@H](C)[C@@H](O[C@@H]2O[C@H](C)C[C@H](N(C)C)[C@H]2O)[C@](C)(O)C[C@@H](C)CN(C)[C@H](C)[C@@H](O)[C@]1(C)O	0.5 (≈ 0.452 µM)	< 0.125	0.5 (≈ 0.452 µM)	0.25 (≈ 0.226 µM)	4 (≈ 3.62 µM)	< 0.125	2 (≈ 1.81 µM)	< 0.125	< 0.125	0.25 (≈ 0.226 µM)	
CC[C@H]1OC(=O)[C@H](C)[C@@H](O[C@H]2C[C@@](C)(OC)[C@@H](OC(=O)CCCCCOCCCc3ccc4c(c3)c(=O)c(C(=O)O)cn4CC)[C@H](C)O2)[C@H](C)[C@@H](O[C@@H]2O[C@H](C)C[C@H](N(C)C)[C@H]2O)[C@](C)(O)C[C@@H](C)CN(C)[C@H](C)[C@@H](OC)[C@]1(C)O	1 (≈ 0.881 µM)	< 0.125	1 (≈ 0.881 µM)	0.5 (≈ 0.441 µM)	2 (≈ 1.76 µM)	< 0.125	1 (≈ 0.881 µM)	< 0.125	< 0.125	0.5 (≈ 0.441 µM)	
CCOC(=O)CCCCCOCC#Cc1ccc2c(c1)c(=O)c(C(=O)OCC)cn2CC	> 64	64 (≈ 145 µM)	> 64	> 64	> 64	8 (≈ 18.1 µM)	> 64	> 64	16 (≈ 36.2 µM)	64 (≈ 145 µM)	> 64
CC[C@H]1OC(=O)[C@H](C)[C@@H](O[C@H]2C[C@@](C)(OC)[C@@H](OC(=O)CCCCOCC#Cc3ccc4c(c3)c(=O)c(C(=O)O)cn4CC)[C@H](C)O2)[C@H](C)[C@@H](O[C@@H]2O[C@H](C)C[C@H](N(C)C)[C@H]2O)[C@](C)(O)C[C@@H](C)CN(C)[C@H](C)[C@@H](O)[C@]1(C)O	0.5 (≈ 0.454 µM)	< 0.125	0.5 (≈ 0.454 µM)	1 (≈ 0.907 µM)	4 (≈ 3.63 µM)	< 0.125	1 (≈ 0.907 µM)	< 0.125	< 0.125	0.5 (≈ 0.454 µM)	
CCn1cc(C(=O)O)c(=O)c2cc(C#CCOCCCCC(=O)O)ccc21	> 64	2 (≈ 5.39 µM)	> 64	> 64	> 64	1 (≈ 2.69 µM)	> 64	16 (≈ 43.1 µM)	1 (≈ 2.69 µM)	> 64	16 (≈ 43.1 µM)
CC[C@H]1OC(=O)[C@H](C)[C@@H](O[C@H]2C[C@@](C)(OC)[C@@H](O)[C@H](C)O2)[C@H](C)[C@@H](O[C@@H]2O[C@H](C)C[C@H](N(C)C)[C@H]2O)[C@](C)(O)C[C@@H](C)CN(C)[C@H](C)[C@@H](O)[C@]1(C)O [AZITHROMYCIN]	> 64	> 64	0.5 (≈ 0.668 µM)	> 64	> 64	< 0.125	1 (≈ 1.34 µM)	16 (≈ 21.4 µM)	< 0.125	> 64	16 (≈ 21.4 µM)

From ChEMBL document CHEMBL1221271, “6-Alkylquinolone-3-carboxylic acid tethered to macrolides synthesis and antimicrobial profile” (2010)
